For data set [1], the target named is T1, hENT2 (Homo sapiens, UniProt Q14542).
T1 sequence (Q14542 1-456): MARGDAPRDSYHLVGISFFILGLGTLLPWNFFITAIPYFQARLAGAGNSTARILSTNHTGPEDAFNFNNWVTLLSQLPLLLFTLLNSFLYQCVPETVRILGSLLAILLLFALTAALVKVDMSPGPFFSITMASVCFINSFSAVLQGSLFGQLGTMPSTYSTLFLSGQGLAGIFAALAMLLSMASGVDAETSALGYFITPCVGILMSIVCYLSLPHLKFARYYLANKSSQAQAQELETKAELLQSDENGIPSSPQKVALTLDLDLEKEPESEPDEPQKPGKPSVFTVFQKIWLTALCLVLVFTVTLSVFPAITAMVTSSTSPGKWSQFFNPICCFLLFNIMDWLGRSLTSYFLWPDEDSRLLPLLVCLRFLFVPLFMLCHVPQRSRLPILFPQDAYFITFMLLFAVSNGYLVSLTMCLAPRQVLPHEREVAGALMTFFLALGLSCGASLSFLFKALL
The experiment in a line: Inhibition of [3H]uridine uptake in PK15/hENT2 cells. It counts as cell-based. The method in brief: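 PK15 cells stably expressing hENT2, in sodium-free choline chloride buffer at pH 7.4. Test compound was added for 15 min, either at graded concentrations or at 10 μM for screening; 0.2 μM [3H]uridine was then taken up for 2 min. Stopped with ice-cold PBS washes, lysed in Triton X-100, scintillation counted. Triplicates; screening uptake given as % of compound-free uptake; IC50 by nonlinear fit.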

Data set [2] concerns human ENT4. The following applies: read-out: apparent Km of adenosine transport; pH 5.5; cited from earlier work.
Data set [3] relates to mouse ENT4. The following applies: read-out: apparent Km of adenosine transport; pH 5.5; cited from earlier work.
Data set [4] deals with T2, hENT4 (Homo sapiens, UniProt Q7RTT9).
T2 sequence (Q7RTT9 1-530): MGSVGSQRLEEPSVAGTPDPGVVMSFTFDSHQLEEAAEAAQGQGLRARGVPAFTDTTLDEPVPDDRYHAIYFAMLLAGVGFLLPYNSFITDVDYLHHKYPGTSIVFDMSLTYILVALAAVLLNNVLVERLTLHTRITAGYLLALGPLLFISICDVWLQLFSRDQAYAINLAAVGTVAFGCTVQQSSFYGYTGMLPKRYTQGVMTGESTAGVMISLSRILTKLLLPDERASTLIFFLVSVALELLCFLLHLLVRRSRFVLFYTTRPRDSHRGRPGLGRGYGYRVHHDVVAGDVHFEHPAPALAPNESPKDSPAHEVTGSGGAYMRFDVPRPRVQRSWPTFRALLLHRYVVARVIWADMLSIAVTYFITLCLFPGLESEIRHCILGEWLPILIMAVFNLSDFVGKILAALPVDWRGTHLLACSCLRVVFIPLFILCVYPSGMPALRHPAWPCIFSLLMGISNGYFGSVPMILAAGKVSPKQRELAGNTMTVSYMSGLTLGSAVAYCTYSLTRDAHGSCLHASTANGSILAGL
Description: Inhibition of [3H]adenosine uptake in PK15/hENT4 cells at pH 6.0. The format is cell-based. Put shortly: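 PK15NTD porcine kidney cells stably expressing FLAG-tagged hENT4 (cDNA cloned from HUVECs, G418-selected). Cells preincubated 15 min with graded test compound concentrations in transport buffer at pH 6.0, then given 0.2 μM [3H]adenosine for 2 min. Stopped by aspiration and three ice-cold PBS washes, lysed in 5% Triton X-100, scintillation counted. Triplicates; IC50 by nonlinear fitting.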

Data set [5] concerns PK15-hENT4 cells. The experiment in a line: MTT assay for cell viability. It counts as cell-based, porcine. To be noted: 10 μM, 24 hours, compared with camptothecin. The method in brief:
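PK15NTD (nucleoside-transporter-deficient) cells stably expressing recombinant hENT4 were trypsinised and seeded at 5 × 10^3 cells/well in MEM. […] MTT (5 mg/ml stock in PBS) was added for 4 h at 37 °C. Formazan was dissolved in 0.04 N HCl/isopropanol for 3 h at room temperature, and absorbance was read at 570 nm.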
On the technique in general: Formazan colour is commonly taken as a measure of viable cells.

For data set [6], the target named is T1, hENT2. To be noted: read-out: hENT2 IC50; cited from earlier work.

Like-named read-outs stand apart in the source and are kept apart here.

In the case of `OCCN(CCO)c1nc(N2CCCCCCC2)c2nc(N(CCO)CCO)nc(N3CCCCCCC3)c2n1` [Compound 13, 2,6-bis(diethanolamino)-4,8-diheptamethyleneimino-pyrimido[5,4d]pyrimidine], the “activity against hENT2 (in words)” value in data set [1] is recorded as “active”.

As for `Nc1ncnc2c1ncn2[C@@H]1O[C@H](CO)[C@@H](O)[C@H]1O` [adenosine], the Michaelis-Menten constant (Km) in data set [2] is 780 µM; in data set [3], 130 µM.

As to `CC(C)CN(CC(C)C)c1nc(NCCO)nc2c(N(CC(C)C)CC(C)C)nc(NCCO)nc12` [Compound 30, 2,6-diethanolamino-4,8-di-(diisobutylamino)-pyrimido[5,4-d]pyrimidine], the “selectivity for hENT4 relative to ENT1” value in data set [4] is given as “about 80 fold”. In addition, the “selectivity for hENT4 relative to ENT2” value in data set [4] is listed as about 20 fold. Besides, the “cytotoxicity / cell viability (in words)” value in data set [5] is recorded as “no cytotoxicity”; in data set [5] (listed as compound 30), “significantly non-cytotoxic”.

As for `O=[N+]([O-])c1ccc(CSc2ncnc3c2ncn3[C@@H]2O[C@H](CO)[C@@H](O)[C@H]2O)cc1` [NBMPR, nitrobenzylmercaptopurine ribonucleoside, reference compound], the IC50 in data set [1] was 1350 nM; in data set [4] it was 2330 nM; in data set [6], 2800 nM.

The term Km denotes the concentration of substrate that gives half-maximal velocity. What is called IC50 is the concentration that inhibits the measured activity by half.
